# Reference: ChEMBL document CHEMBL4689842, “EUbOPEN Chemogenomics Library wave 1” (2021)
# Where “and” joins values, the source holds several entries; their conditions need not be identical. Identical values can stand only once.
# Key:
# Format in all cases: toxicity, cell-based
# Fibroblast [1] = experiment: Incucyte cell viability with human fibroblast; details: 10 µM, compound concentration 10 uM; note: filed as whole numbers so only -1 and 0 and 1 occur
# Fibroblast [2] = experiment: Multiplex assay against human fibroblast; details: 10 µM, compound concentration 10 uM
# Procedure, shortened: (§1)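 Compound was added to live cells that had been stained at seeding with Hoechst33342, BioTracker Green Microtubule Cytoskeleton Dye, MitoTracker Red and Annexin V Alexa Fluor 680, and imaging followed on a CQ1 microscope at 37°C and 5% CO2. CellPathfinder machine-learning gating divided cells into Hoechst high-intensity objects or normal cells, normal cells into healthy, pyknosed or fragmented nuclei, and pyknosed cells into mitotic or apoptotic. Tubulin, mitochondrial-mass and membrane-permeability phenotypes are per cents of healthy-nucleus cells.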
# HEK-293T [3] = experiment: Multiplex assay against HEK293T; details: human, 10 µM, compound concentration 10 uM; procedure, shortened: as §1
# U2OS [4] = experiment: Multiplex assay against U2OS; details: human, 10 µM, compound concentration 10 uM; procedure, shortened: as §1
# U2OS [5] = experiment: Incucyte cell viability with U2OS; details: human, 10 µM, compound concentration 10 uM; note: filed as whole numbers so only -1 and 0 and 1 occur
# HEK-293T [6] = experiment: Incucyte cell viability with HEK293T; details: human, 10 µM, compound concentration 10 uM; note: filed as whole numbers so only -1 and 0 and 1 occur
# [7] = 0 h, replicate number 1, timepoint 0 hours
# [8] = 12 h, replicate number 1, timepoint 12 hours
# [9] = 18 h, replicate number 1, timepoint 18 hours
# [10] = 24 h, replicate number 1, timepoint 24 hours
# [11] = 6 h, replicate number 1, timepoint 6 hours
structure (smiles),measurement,setting,value
CN(c1ccccc1CNc1nc(Nc2ccc3c(c2)CC(=O)N3)ncc1C(F)(F)F)S(C)(=O)=O,Growth Rate,Fibroblast [1]; [7],1
same,Growth Rate,"Fibroblast [1]; 0 h, replicate number 2, timepoint 0 hours",0
same,Growth Rate,Fibroblast [1]; [8],1
same,Growth Rate,Fibroblast [1]; [9],0
same,Growth Rate,"Fibroblast [1]; 18 h, replicate number 2, timepoint 18 hours",1
same,Growth Rate,Fibroblast [1]; [10],0
same,Population Apoptotic (%),"Fibroblast [2]; 12 h, replicate 1",77% and 66%
same,Population Fragmented Nuclei (%),"Fibroblast [2]; 12 h, replicate 1",25% and 30%
same,Population Healthy Nuclei (%),"Fibroblast [2]; 12 h, replicate 1",60% and 55%
same,Population Hoechst High Intensity Objects (%),"Fibroblast [2]; 12 h, replicate 1",16% and 14%
same,Population Mitotic Cells (%),"Fibroblast [2]; 12 h, replicate 1",22% and 33%
same,Population Normal (%),"Fibroblast [2]; 12 h, replicate 1",83% and 85%
same,Population Pyknosed Nuclei (%),"Fibroblast [2]; 12 h, replicate 1",13% and 14%
same,Total Cell Count,"Fibroblast [2]; 12 h, replicate 1",189 and 148
same,Population Fragmented Nuclei (%),"Fibroblast [2]; 12 h, replicate 2",56% and 49%
same,Population Healthy Nuclei (%),"Fibroblast [2]; 12 h, replicate 2",38% and 25%
same,Population Hoechst High Intensity Objects (%),"Fibroblast [2]; 12 h, replicate 2",39% and 31%
same,Population Mitochondria Different-Phenotype (%),"Fibroblast [2]; 12 h, replicate 2",5% and 14%
same,Population Mitotic Cells (%),"Fibroblast [2]; 12 h, replicate 2",100% and 64%
same,Population Normal (%),"Fibroblast [2]; 12 h, replicate 2",60% and 68%
same,Total Cell Count,"Fibroblast [2]; 12 h, replicate 2",83 and 80
same,Population Apoptotic (%),"Fibroblast [2]; 24 h, replicate 1",70% and 91%
same,Population Fragmented Nuclei (%),"Fibroblast [2]; 24 h, replicate 1",26% and 36%
same,Population Healthy Nuclei (%),"Fibroblast [2]; 24 h, replicate 1",55% and 54%
same,Population Hoechst High Intensity Objects (%),"Fibroblast [2]; 24 h, replicate 1",14% and 18%
same,Population Membrane Permeable-Phenotype (%),"Fibroblast [2]; 24 h, replicate 1",11%
same,Population Normal (%),"Fibroblast [2]; 24 h, replicate 1",85% and 81%
same,Population Pyknosed Nuclei (%),"Fibroblast [2]; 24 h, replicate 1",18% and 9%
same,Total Cell Count,"Fibroblast [2]; 24 h, replicate 1",176 and 163
same,Population Fragmented Nuclei (%),"Fibroblast [2]; 24 h, replicate 2",43% and 49%
same,Population Healthy Nuclei (%),"Fibroblast [2]; 24 h, replicate 2",47% and 28%
same,Population Hoechst High Intensity Objects (%),"Fibroblast [2]; 24 h, replicate 2",36% and 30%
same,Population Membrane Permeable-Phenotype (%),"Fibroblast [2]; 24 h, replicate 2",18% and 20%
same,Population Mitochondria Different-Phenotype (%),"Fibroblast [2]; 24 h, replicate 2",13% and 26%
same,Population Normal (%),"Fibroblast [2]; 24 h, replicate 2",63% and 69%
same,Population Pyknosed Nuclei (%),"Fibroblast [2]; 24 h, replicate 2",8% and 22%
same,Total Cell Count,"Fibroblast [2]; 24 h, replicate 2",73 and 76
same,Population Apoptotic (%),"HEK-293T [3]; 12 h, replicate 1",20% and 22%
same,Population Fragmented Nuclei (%),"HEK-293T [3]; 12 h, replicate 1",24% and 17%
same,Population Healthy Nuclei (%),"HEK-293T [3]; 12 h, replicate 1",40% and 71%
same,Population Hoechst High Intensity Objects (%),"HEK-293T [3]; 12 h, replicate 1",21% and 10%
same,Population Membrane Permeable-Phenotype (%),"HEK-293T [3]; 12 h, replicate 1",10%
same,Population Mitotic Cells (%),"HEK-293T [3]; 12 h, replicate 1",80% and 77%
same,Population Normal (%),"HEK-293T [3]; 12 h, replicate 1",78% and 89%
same,Population Pyknosed Nuclei (%),"HEK-293T [3]; 12 h, replicate 1",35%
same,Total Cell Count,"HEK-293T [3]; 12 h, replicate 1",538 and 612
same,Population Apoptotic (%),"HEK-293T [3]; 12 h, replicate 2",17%
same,Population Fragmented Nuclei (%),"HEK-293T [3]; 12 h, replicate 2",3% and 5%
same,Population Healthy Nuclei (%),"HEK-293T [3]; 12 h, replicate 2",85% and 90%
same,Population Membrane Permeable-Phenotype (%),"HEK-293T [3]; 12 h, replicate 2",5% and 1%
same,Population Mitochondria Different-Phenotype (%),"HEK-293T [3]; 12 h, replicate 2",37%
same,Population Mitotic Cells (%),"HEK-293T [3]; 12 h, replicate 2",82%
same,Population Normal (%),"HEK-293T [3]; 12 h, replicate 2",92% and 97%
same,Population Pyknosed Nuclei (%),"HEK-293T [3]; 12 h, replicate 2",10% and 4%
same,Total Cell Count,"HEK-293T [3]; 12 h, replicate 2",896 and 1228
same,Population Apoptotic (%),"HEK-293T [3]; 24 h, replicate 1",23% and 26%
same,Population Fragmented Nuclei (%),"HEK-293T [3]; 24 h, replicate 1",24% and 15%
same,Population Healthy Nuclei (%),"HEK-293T [3]; 24 h, replicate 1",40% and 78%
same,Population Hoechst High Intensity Objects (%),"HEK-293T [3]; 24 h, replicate 1",17% and 10%
same,Population Membrane Permeable-Phenotype (%),"HEK-293T [3]; 24 h, replicate 1",4% and 9%
same,Population Mitotic Cells (%),"HEK-293T [3]; 24 h, replicate 1",76% and 73%
same,Population Normal (%),"HEK-293T [3]; 24 h, replicate 1",82% and 89%
same,Total Cell Count,"HEK-293T [3]; 24 h, replicate 1",531 and 582
same,Population Apoptotic (%),"HEK-293T [3]; 24 h, replicate 2",17% and 15%
same,Population Healthy Nuclei (%),"HEK-293T [3]; 24 h, replicate 2",83%
same,Population Hoechst High Intensity Objects (%),"HEK-293T [3]; 24 h, replicate 2",8% and 4%
same,Population Membrane Permeable-Phenotype (%),"HEK-293T [3]; 24 h, replicate 2",3% and 2%
same,Population Mitochondria Different-Phenotype (%),"HEK-293T [3]; 24 h, replicate 2",41%
same,Population Mitotic Cells (%),"HEK-293T [3]; 24 h, replicate 2",82% and 84%
same,Population Normal (%),"HEK-293T [3]; 24 h, replicate 2",91% and 95%
same,Total Cell Count,"HEK-293T [3]; 24 h, replicate 2",898 and 1570
same,Population Apoptotic (%),"U2OS [4]; 12 h, replicate 1",40% and 75%
same,Population Healthy Nuclei (%),"U2OS [4]; 12 h, replicate 1",44% and 89%
same,Population Hoechst High Intensity Objects (%),"U2OS [4]; 12 h, replicate 1",7% and 4%
same,Population Mitochondria Different-Phenotype (%),"U2OS [4]; 12 h, replicate 1",30% and 26%
same,Population Mitotic Cells (%),"U2OS [4]; 12 h, replicate 1",59% and 25%
same,Population Normal (%),"U2OS [4]; 12 h, replicate 1",92% and 95%
same,Population Tubulin-Different-Phenotype (%),"U2OS [4]; 12 h, replicate 1",72% and 24%
same,Total Cell Count,"U2OS [4]; 12 h, replicate 1",122 and 100
same,Population Apoptotic (%),"U2OS [4]; 12 h, replicate 2",91% and 33%
same,Population Fragmented Nuclei (%),"U2OS [4]; 12 h, replicate 2",23% and 11%
same,Population Healthy Nuclei (%),"U2OS [4]; 12 h, replicate 2",59% and 85%
same,Population Hoechst High Intensity Objects (%),"U2OS [4]; 12 h, replicate 2",17% and 6%
same,Population Membrane Permeable-Phenotype (%),"U2OS [4]; 12 h, replicate 2",27% and 12%
same,Population Mitochondria Different-Phenotype (%),"U2OS [4]; 12 h, replicate 2",37% and 32%
same,Population Normal (%),"U2OS [4]; 12 h, replicate 2",82% and 93%
same,Population Tubulin-Different-Phenotype (%),"U2OS [4]; 12 h, replicate 2",55% and 32%
same,Total Cell Count,"U2OS [4]; 12 h, replicate 2",116 and 91
same,Population Fragmented Nuclei (%),"U2OS [4]; 24 h, replicate 1",16%
same,Population Healthy Nuclei (%),"U2OS [4]; 24 h, replicate 1",56% and 83%
same,Population Mitochondria Different-Phenotype (%),"U2OS [4]; 24 h, replicate 1",57% and 45%
same,Population Normal (%),"U2OS [4]; 24 h, replicate 1",81% and 96%
same,Population Tubulin-Different-Phenotype (%),"U2OS [4]; 24 h, replicate 1",72% and 37%
same,Total Cell Count,"U2OS [4]; 24 h, replicate 1",125 and 100
same,Population Apoptotic (%),"U2OS [4]; 24 h, replicate 2",59% and 30%
same,Population Fragmented Nuclei (%),"U2OS [4]; 24 h, replicate 2",13% and 10%
same,Population Healthy Nuclei (%),"U2OS [4]; 24 h, replicate 2",53% and 78%
same,Population Hoechst High Intensity Objects (%),"U2OS [4]; 24 h, replicate 2",19% and 8%
same,Population Mitochondria Different-Phenotype (%),"U2OS [4]; 24 h, replicate 2",51% and 52%
same,Population Mitotic Cells (%),"U2OS [4]; 24 h, replicate 2",40% and 69%
same,Population Normal (%),"U2OS [4]; 24 h, replicate 2",80% and 91%
same,Population Tubulin-Different-Phenotype (%),"U2OS [4]; 24 h, replicate 2",48% and 38%
same,Total Cell Count,"U2OS [4]; 24 h, replicate 2",130 and 91
same,Growth Rate,U2OS [5]; [7],0
same,Growth Rate,U2OS [5]; [11],0
same,Growth Rate,U2OS [5]; [8],0
same,Growth Rate,U2OS [5]; [9],0
same,Growth Rate,U2OS [5]; [10],0
same,Growth Rate,HEK-293T [6]; [11],0
same,Growth Rate,HEK-293T [6]; [8],0
same,Growth Rate,HEK-293T [6]; [9],0
same,Growth Rate,HEK-293T [6]; [10],0
